Measurements collected from several papers.
CFTR: Cystic fibrosis transmembrane conductance regulator (CFTR, Homo sapiens, UniProt P13569)
PKN3: Serine/threonine-protein kinase N3 (PKN3, Homo sapiens, UniProt Q6P5Z2)
ADORA2B: Adenosine receptor A2b (ADORA2B, Homo sapiens, UniProt P29275)

CCN(CC)c1ccc(C2Nc3ccc(C(=O)c4ccccc4)cc3NC3=C2C(=O)CC(C)(C)C3)cc1 (stereo not drawn)  inhibition (Beta-3 adrenergic receptor (ADRB3, Homo sapiens, UniProt P13945); ligand displacement; radioligand; 10 µM): 0%
CC(/C=C/C(=O)NO)=C\[C@@H](C)C(=O)c1ccc(N(C)C)cc1  inhibition (Histone deacetylase 11 (HDAC11, Homo sapiens, UniProt Q96DB2); enzyme activity; inhibitor; fluorescence; 20 µM): < 50%
CC(C)(NC(=O)OC1CCCCC1)c1csc(-c2ccc(F)cc2)n1  inhibition (N-terminal Xaa-Pro-Lys N-methyltransferase 1 (Homo sapiens, UniProt Q9BV86); enzyme activity; inhibitor; fluorescence; 100 µM): < 50%
O=C(CNc1cccc2ccccc12)NN=Cc1cc(Br)c(O)c(Br)c1  inhibition (CFTR; ion current; inhibitor; 50 µM): 87%
CCN(c1cc(C#CCN2CCOCC2)cc(C(=O)NCc2c(C)cc(C)[nH]c2=O)c1C)[C@H]1CC[C@H](N(C)CCOC)CC1  inhibition (Histone-lysine N-methyltransferase NSD2 (NSD2, Homo sapiens, UniProt O96028); enzyme activity; inhibitor; 1 µM): 26%
Cn1cncc1C1=CN(c2ncnc3[nH]cnc23)CCS1  inhibition (PKN3; enzyme activity; inhibitor; radiometric; 2 µM): 80.4%
CN(C)C1CCN(CC#Cc2nn(C3CCCC3)c3nc(NCc4ccccc4)ncc23)C1 (stereo not drawn)  inhibition (RAF proto-oncogene serine/threonine-protein kinase (RAF1, Homo sapiens, UniProt P04049, Y340D/Y341D); enzyme activity; inhibitor; FRET; 0.1 µM): -5%
CCCCCC(C)N1CCCn2c1nc1c2c(=O)n(C)c(=O)n1C (stereo not drawn)  inhibition (ADORA2B; ligand displacement; radioligand; 10 µM; cell membranes): -3%
Oc1cccc(Nc2nc(-c3ccc(F)cc3F)cs2)c1  inhibition (ADORA2B; cell-free assay; 10 µM): -11.9%
CC(C)N1CCCn2c1nc1c2c(=O)n(C)c(=O)n1C  inhibition (ADORA2B; ligand displacement; radioligand; 10 µM; cell membranes): -4%
CC(=NNC(=O)CNc1ccc2ccccc2c1)c1cc(Br)c(O)c(Br)c1O  inhibition (CFTR; ion current; inhibitor; 50 µM): 81%
CCOC(=O)C1=C(C)NC(c2ccccc2)=C(C(=O)OCc2ccccc2)C1C#Cc1ccccc1 (stereo not drawn)  inhibition (Adenosine receptor A1 (Mus musculus, UniProt Q60612); ligand displacement; radioligand; 10 µM; cell membranes): 0%
C#CCN1CCCn2c1nc1c2c(=O)n(C)c(=O)n1C  inhibition (ADORA2B; ligand displacement; radioligand; 10 µM; cell membranes): 29%
O=C(c1ccc(Cl)cc1)N(Cc1ccccc1)C1CCCCC1  inhibition (Prostaglandin E2 receptor EP2 subtype (PTGER2, Homo sapiens, UniProt P43116); cell-free assay; 10 µM): 14.3%
C=CCN1CCCn2c1nc1c2c(=O)n(C)c(=O)n1C  inhibition (ADORA2B; ligand displacement; radioligand; 10 µM; cell membranes): 6%
CC(Nc1ccc2ccccc2c1)C(=O)NN=Cc1cc(Br)c(O)c(Br)c1 (stereo not drawn)  inhibition (CFTR; ion current; inhibitor; 50 µM): 80%
CCN1CCCn2c1nc1c2c(=O)n(C)c(=O)n1C  inhibition (ADORA2B; ligand displacement; radioligand; 10 µM; cell membranes): 12%
O=C(CNc1ccc(Cl)cc1)NN=Cc1cc(Br)c(O)c(Br)c1O  inhibition (CFTR; ion current; inhibitor; 50 µM): 91%
COc1cc(NC(C)=O)c(Cl)cc1C(=O)Nc1nccs1  inhibition (ADORA2B; cell-free assay; 10 µM): -34.6%
CCCCN1CCCn2c1nc1c2c(=O)n(C)c(=O)n1C  inhibition (ADORA2B; ligand displacement; radioligand; 10 µM; cell membranes): 3%
Cn1cnc(Br)c1C1=CN(c2ncnc3[nH]cnc23)CCS1  inhibition (PKN3; enzyme activity; inhibitor; radiometric; 2 µM): 88.3%
CC(C)CN1CCCn2c1nc1c2c(=O)n(C)c(=O)n1C  inhibition (ADORA2B; ligand displacement; radioligand; 10 µM; cell membranes): 5%
O=C(CNc1cccc2ccccc12)NN=Cc1cc(Br)c(O)c(Br)c1O  inhibition (CFTR; ion current; inhibitor; 50 µM): 86%
CC(=O)c1nn(CC(=O)N2C[C@H](F)C[C@H]2C(=O)Nc2cccc(Br)n2)c2ccc(-c3cnc(C)nc3)cc12  inhibition (Chymase (CMA1, Homo sapiens, UniProt P23946); enzyme activity; inhibitor; 10 µM): -1.2%
